Source: ChEMBL document CHEMBL3877293, “Synthesis and Antineoplastic Evaluation of Novel Unsymmetrical 1,3,4-Oxadiazoles” (J Med Chem, 2016)
Calls of active or inactive are those of the source. The calls are words filed in the database; no cut-off is given here.

What was measured:
[1] = Cell cycle arrest in human NB1 hTERT cells assessed as sub G1 phase accumulation at 1 uM after 72 hrs by propidium iodide staining based flow cytometry relative to control; format: functional
HeLa [2] = assay: Cytotoxicity against human HeLa cells assessed as inhibition of colony formation after 2 weeks by crystal violet staining based assay; format: functional, cell-based
How it was run: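 HeLa seeded at 100-200 cells/well in six-well plates and treated with 0.3 or 0.03 μM compound (DMSO control). Medium with compound changed every 3 days for about two weeks, until control colonies were visible. Colonies fixed and stained with 6.0% glutaraldehyde/0.5% crystal violet for 30 min, then counted against control. Done in triplicate.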

[3] = Effect on p53 expression in human NB-1 cells at 1 uM after 24 hrs by immunoblot method; format: cell-based; conditions: nb1, 24 h
How it was run: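 After 24 h treatment at 1 μM, cells lysed in Tris pH 8/NaCl/glycerol/NP-40/EDTA buffer with protease inhibitors. Equal lysate amounts run on 10% SDS gels, blotted to nitrocellulose, probed for p53 with GAPDH as loading control, detected by enhanced chemiluminescence. Bands quantified by densitometry against GAPDH and compared with untreated cells; three independent experiments.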

[4] = Antiproliferative activity against human SH-SY5Y cells after 72 hrs by XTT assay; format: functional, cell-based
How it was run: (§1)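 Cells plated at 1500–2000 per well by doubling time, treated after 24 h with a concentration series in six triplicate wells, and incubated 72 h without a medium change. XTT reagent was then added for 4 h at 37 °C and absorbance read at 490 nm. IC50 is the concentration halving absorbance versus untreated cells. Experiments run in triplicate.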

[5] = Cell cycle arrest in human NB-1 cells assessed as G1 phase accumulation at 1 uM after 72 hrs by propidium iodide staining based flow cytometry (reference value: 81.7%); conditions: nb1, 72 h
[6] = Antiproliferative activity against human IBR3-G SV40 cells after 72 hrs by XTT assay; format: functional, cell-based; conditions: IBR3-G SV40, 72 h; how it was run: as §1
[7] = Antiproliferative activity against human PC3 cells after 72 hrs by XTT assay; format: functional, cell-based; conditions: PC-3, 72 h; how it was run: as §1
[8] = Cell cycle arrest in human NB1 hTERT cells assessed as S phase accumulation at 1 uM after 72 hrs by propidium iodide staining based flow cytometry (reference value: 3.6%); format: functional
[9] = Cell cycle arrest in human RD cells assessed as subG1 phase accumulation at 1 uM after 24 hrs by propidium iodide staining based flow cytometry relative to DMSO control; format: functional
[10] = Induction of apoptosis in human NB-1 cells assessed as necrotic cells at 5 uM after 72 hrs by Annexin-V FITC/propidium iodide staining based flow cytometry (reference value: 0.2%); format: cell-based; conditions: nb1, 72 h
[11] = Cell cycle arrest in human Kelly cells assessed as subG1 phase accumulation at 1 uM after 24 hrs by propidium iodide staining based flow cytometry relative to DMSO control; format: functional
[12] = Cell cycle arrest in human A549 cells assessed as G2/M phase accumulation at 1 uM after 24 hrs by propidium iodide staining based flow cytometry (reference value: 27 +/- 1.32%); format: functional
[13] = Cell cycle arrest in human NB-1 cells assessed as S phase accumulation at 1 uM after 24 hrs by propidium iodide staining based flow cytometry (reference value: 3.8%); conditions: nb1, 24 h
[14] = Cell cycle arrest in human T98G cells assessed as subG1 phase accumulation at 1 uM after 24 hrs by propidium iodide staining based flow cytometry relative to DMSO control; format: functional
SH-SY5Y [15] = assay: Disruption of beta-tubulin network in human SH-SY5Y cells assessed as apoptotic nuclei at 1 uM after 24 hrs by DAPI staining based immunofluorescence microscopic analysis; format: cell-based
How it was run: (§2)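 Cells seeded on glass coverslips (1 x 10^5/well), treated 24 h, fixed in 4% paraformaldehyde 15 min, permeabilized with 0.5% Triton X-100, blocked in 5% BSA/PBS, stained overnight at 4 °C with anti-β-tubulin (1:200) then fluorescent secondary antibody; nuclei counterstained with DAPI; microtubule organization and nuclear morphology examined by fluorescence microscopy.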

[16] = Cell cycle arrest in human NCI-H1299 cells assessed as G1 phase accumulation at 1 uM after 48 hrs by propidium iodide staining based flow cytometry (reference value: 81%); format: functional
[17] = Antiproliferative activity against human HeLa cells after 72 hrs by XTT assay; format: functional, cell-based; how it was run: as §1
[18] = Antiproliferative activity against human MCF7 cells after 72 hrs by XTT assay; format: functional, cell-based; conditions: MCF7, 72 h; how it was run: as §1
[19] = Cell cycle arrest in human Kelly cells assessed as G2/M phase accumulation at 1 uM after 24 hrs by propidium iodide staining based flow cytometry (reference value: 18 +/- 1.28%); format: functional
[20] = Cell cycle arrest in human MCF7 cells assessed as G1 phase accumulation at 1 uM after 144 hrs by propidium iodide staining based flow cytometry (reference value: 65.9%); format: functional
[21] = Cell cycle arrest in human PC3 cells assessed as G2/M phase accumulation at 1 uM after 24 hrs by propidium iodide staining based flow cytometry (reference value: 26.8 +/- 1.69%); format: functional; conditions: PC-3
[22] = Cell cycle arrest in human NCI-H1299 cells assessed as sub G1 phase accumulation at 1 uM after 48 hrs by propidium iodide staining based flow cytometry relative to control; format: functional
SH-SY5Y [23] = assay: Disruption of beta-tubulin network in human SH-SY5Y cells assessed as pyknotic nuclei at 1 uM after 24 hrs by DAPI staining based immunofluorescence microscopic analysis; format: cell-based; how it was run: as §2
[24] = Antiproliferative activity against human IBR3G cells after 72 hrs by XTT assay; format: cell-based; how it was run: as §1
[25] = Cell cycle arrest in human Kelly cells assessed as G1 phase accumulation at 1 uM after 24 hrs by propidium iodide staining based flow cytometry (reference value: 65.9 +/- 1.87%); format: functional
[26] = Cell cycle arrest in human NB1 hTERT cells assessed as G2/M phase accumulation at 1 uM after 48 hrs by propidium iodide staining based flow cytometry (reference value: 27.2%); format: functional
[27] = Antiproliferative activity against human MRC5-SV1 S40 cells after 72 hrs by XTT assay; format: functional, cell-based; how it was run: as §1
[28] = Cell cycle arrest in human SH-SY5Y cells assessed as G2/M phase accumulation at 1 uM after 24 hrs by propidium iodide staining based flow cytometry (reference value: 26.2 +/- 1.27%); format: functional
[29] = Cell cycle arrest in human NB-1 cells assessed as G1 phase accumulation at 1 uM after 24 hrs by propidium iodide staining based flow cytometry (reference value: 75%); conditions: nb1, 24 h
HeLa [30] = assay: Induction of apoptosis in human HeLa cells assessed as late apoptotic cells at 5 uM after 48 hrs by Annexin-V FITC/propidium iodide staining based flow cytometry (reference value: 4.9%); format: functional
[31] = Cell cycle arrest in human NB1 hTERT cells assessed as G2/M phase accumulation at 1 uM after 72 hrs by propidium iodide staining based flow cytometry (reference value: 23.9%); format: functional
[32] = Antiproliferative activity against human NB-1 cells after 72 hrs by XTT assay; format: cell-based; conditions: NB1, 72 h; how it was run: as §1
[33] = Antiproliferative activity against human SK-N-AS cells after 72 hrs by XTT assay; format: functional, cell-based; how it was run: as §1
A549 = assay: Induction of apoptosis in human A549 cells assessed as live cells at 5 uM after 72 hrs by Annexin-V FITC/propidium iodide staining based flow cytometry (reference value: 91.9%); format: functional

Question: With `Cc1[nH]c2c(c1-c1nnc(-c3ccccc3)o1)Cc1ccccc1-2` as the compound, how does the Activity [1] read?
Answer: 25.3%

Question: What about the inhibition (HeLa [2]) of the same compound?
Answer: Dose-dependent effect

Question: And the Activity [3]?
Answer: Non-Toxic

Question: And the IC50 [4]?
Answer: 70 nM

Question: What about the Activity [5] of the same compound?
Answer: 77.6%

Question: And the IC50 [6]?
Answer: 210 nM

Question: And the IC50 [7]?
Answer: 670 nM

Question: And the Activity [8]?
Answer: 8.3%

Question: And the Activity [9]?
Answer: 6.1%

Question: What about the Activity [10] of the same compound?
Answer: 0.8%

Question: What about the Activity [11] of the same compound?
Answer: 13.4%

Question: What about the Activity [12] of the same compound?
Answer: 65.3%

Question: And the Activity [13]?
Answer: 3.2%

Question: What about the Activity [14] of the same compound?
Answer: 16.8%

Question: And the Activity (SH-SY5Y [15])?
Answer: Active

Question: And the Activity [16]?
Answer: 34.3%

Question: What about the IC50 [17] of the same compound?
Answer: 50 nM

Question: And the IC50 [18]?
Answer: 1700 nM

Question: And the Activity [19]?
Answer: 42.9%

Question: What about the Activity [20] of the same compound?
Answer: 14.5%

Question: And the Activity [21]?
Answer: 72%

Question: And the Activity [22]?
Answer: 13.4%

Question: And the Activity (SH-SY5Y [23])?
Answer: Active

Question: And the IC50 [24]?
Answer: 770 nM

Question: And the Activity [25]?
Answer: 34.3%

Question: And the Activity [26]?
Answer: 23.1%

Question: What about the IC50 [27] of the same compound?
Answer: 130 nM

Question: And the Activity [28]?
Answer: 43.9%

Question: What about the Activity [29] of the same compound?
Answer: 73%

Question: What about the Activity (HeLa [30]) of the same compound?
Answer: 85.1%

Question: What about the Activity [31] of the same compound?
Answer: 20.8%

Question: What about the IC50 [32] of the same compound?
Answer: 1300 nM

Question: What about the IC50 [33] of the same compound?
Answer: 190 nM

Question: And the Activity (A549)?
Answer: 42.7%
